Assay results gathered from unrelated publications.
Protocols differ between the studies behind these lines.
Observed: cell growth or viability

SMILES	cell line	assay	setting	IC50 [µM]
CC(C(=O)NC1CCCCC1)c1cccc(C(OC(=O)NC2CCCCC2)c2ccccc2)c1 (stereo not drawn)	FM3A	–	48 h	15
O=C1CCN(S(=O)(=O)c2ccc(F)cc2)CC(=O)c2ccccc2N1	L6	–	–	> 280
Cc1c2oc3c(C)ccc(C(=O)N[C@@H]4C(=O)N[C@H](C(C)C)C(=O)N5CCC[C@H]5C(=O)N(C)CC(=O)N(C)[C@@H](C(C)C)C(=O)O[C@@H]4C)c3nc-2c(C(=O)N[C@@H]2C(=O)N[C@H](C(C)C)C(=O)N3CCC[C@H]3C(=O)N(C)CC(=O)N(C)[C@@H](C(C)C)C(=O)O[C@@H]2C)c(N)c1=O	GISTT1	resazurin	72 h	0.07
C[C@@H]1C[C@H](O)[C@]2(O)O[C@@H]3C[C@@]4(C)[C@@H](CC[C@@H]5[C@@H]4CC[C@]4(C)[C@@H](C6=CC(=O)OC6)CC[C@]54O)C[C@H]3O[C@@H]2O1	L6	resazurin	72 h	7.63
COc1cc(C(=O)c2cc3c(-c4ccccc4)c(O)ccc3o2)cc(OC)c1OC	L1210	–	48 h	> 50
CC(C(=O)NCCc1ccccc1)c1cccc(C(OC(=O)NCCc2ccccc2)c2ccccc2)c1 (stereo not drawn)	L1210	–	48 h	8.2
N.N.[Cl][Pt][Cl]	NCI-H460	MTT	72 h	2
CCCSc1ccc2nc(NC(=O)OC)[nH]c2c1	GISTT1	resazurin	72 h	0.3
COc1ccc(/C=C\c2cc(OC)c(OC)c(OC)c2)cc1O	L1210	–	48 h	0.0028
CC(C(=O)NOCc1ccccc1)c1cccc(C(OC(=O)NOCc2ccccc2)c2ccccc2)c1 (stereo not drawn)	L1210	–	48 h	9.7
COc1ccc2c(c1)NC(=O)CN2c1nc(Cl)nc2c1CCCC2	MDA-MB-453	MTS	72 h	0.256
CC(C(=O)NCc1ccccc1)c1cccc(C(OC(=O)NCc2ccccc2)c2ccccc2)c1 (stereo not drawn)	L1210	–	48 h	10
CC(C)=CCOc1c2occc2cc2ccc(=O)oc12	COLO 205	MTT	72 h	> 100
C[C@@H]1C[C@@]2(NCCS2)[C@]2(O)O[C@@H]3C[C@@]4(C=O)[C@@H](CC[C@@H]5[C@@H]4CC[C@]4(C)[C@@H](C6=CC(=O)OC6)CC[C@]54O)C[C@H]3O[C@@H]2O1	L6	resazurin	72 h	2.74
CC(C(=O)NC1CCCC1)c1cccc(C(OC(=O)NC2CCCC2)c2ccccc2)c1 (stereo not drawn)	FM3A	–	48 h	12
N.N.[Cl][Pt][Cl]	NCI-H460	–	48 h	21.6
CC(C(=O)N1CCCCC1)c1cccc(C(OC(=O)N2CCCCC2)c2ccccc2)c1 (stereo not drawn)	L1210	–	48 h	15
COc1ccc2c(c1)NC(=O)CN2c1nc(C)nc(C)c1C	MDA-MB-453	MTS	72 h	0.0043
